Test results taken from ChEMBL document CHEMBL1156146 (Bioorg Med Chem Lett, 2009).
Activity calls are given as the source filed them. No cut-off for these calls is given here.

Key:
Rattus norvegicus [1] = assay: Antiinflammatory activity against assessed as inhibition of carrageenan-induced foot paw edema in po dosed rat after 3 hrs; format: functional
Outline: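 Oral dosing; edema induced by carrageenan in rat paw and measured 3 h after administration. ED50 (µmol/kg) derived from the dose–response.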

[2] = Selectivity index, ratio of IC50 for ovine COX-1 to IC50 for human recombinant COX-2
Rattus norvegicus [3] = assay: Ratio of compound ED50 to aspirin ED50 for inhibition of carrageenan-induced foot paw edema in po dosed rat after 3 hrs; format: functional
[4] = target: T1, Prostaglandin G/H synthase 2 (Homo sapiens, UniProt P35354); assay: Inhibition of human recombinant COX-2 by enzyme immuno assay
T1 sequence (P35354 whole entry): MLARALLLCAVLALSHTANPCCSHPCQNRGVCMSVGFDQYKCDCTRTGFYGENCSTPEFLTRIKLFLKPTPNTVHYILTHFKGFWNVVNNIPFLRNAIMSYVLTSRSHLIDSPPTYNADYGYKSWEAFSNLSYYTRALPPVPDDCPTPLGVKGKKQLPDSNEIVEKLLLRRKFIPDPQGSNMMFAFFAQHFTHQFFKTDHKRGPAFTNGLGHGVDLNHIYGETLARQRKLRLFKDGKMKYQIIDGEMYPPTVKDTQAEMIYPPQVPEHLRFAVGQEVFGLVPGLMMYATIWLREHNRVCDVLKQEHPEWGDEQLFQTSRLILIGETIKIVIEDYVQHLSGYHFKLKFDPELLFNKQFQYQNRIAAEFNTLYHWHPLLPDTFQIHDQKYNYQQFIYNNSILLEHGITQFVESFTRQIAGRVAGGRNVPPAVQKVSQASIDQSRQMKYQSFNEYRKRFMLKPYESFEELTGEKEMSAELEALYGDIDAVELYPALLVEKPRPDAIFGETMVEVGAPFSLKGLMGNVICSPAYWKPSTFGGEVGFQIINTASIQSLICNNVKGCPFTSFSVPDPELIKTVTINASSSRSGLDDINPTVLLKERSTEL

[5] = target: Prostaglandin G/H synthase 1 (Ovis aries) (UniProt P05979); assay: Inhibition of ovine COX-1 by enzyme immuno assay
5-lipoxygenase = target: T2, 5-lipoxygenase (Solanum tuberosum, UniProt O49150); assay: Inhibition of potato 5-LOX after 5 mins by enzyme immuno assay
T2 sequence (O49150 whole entry): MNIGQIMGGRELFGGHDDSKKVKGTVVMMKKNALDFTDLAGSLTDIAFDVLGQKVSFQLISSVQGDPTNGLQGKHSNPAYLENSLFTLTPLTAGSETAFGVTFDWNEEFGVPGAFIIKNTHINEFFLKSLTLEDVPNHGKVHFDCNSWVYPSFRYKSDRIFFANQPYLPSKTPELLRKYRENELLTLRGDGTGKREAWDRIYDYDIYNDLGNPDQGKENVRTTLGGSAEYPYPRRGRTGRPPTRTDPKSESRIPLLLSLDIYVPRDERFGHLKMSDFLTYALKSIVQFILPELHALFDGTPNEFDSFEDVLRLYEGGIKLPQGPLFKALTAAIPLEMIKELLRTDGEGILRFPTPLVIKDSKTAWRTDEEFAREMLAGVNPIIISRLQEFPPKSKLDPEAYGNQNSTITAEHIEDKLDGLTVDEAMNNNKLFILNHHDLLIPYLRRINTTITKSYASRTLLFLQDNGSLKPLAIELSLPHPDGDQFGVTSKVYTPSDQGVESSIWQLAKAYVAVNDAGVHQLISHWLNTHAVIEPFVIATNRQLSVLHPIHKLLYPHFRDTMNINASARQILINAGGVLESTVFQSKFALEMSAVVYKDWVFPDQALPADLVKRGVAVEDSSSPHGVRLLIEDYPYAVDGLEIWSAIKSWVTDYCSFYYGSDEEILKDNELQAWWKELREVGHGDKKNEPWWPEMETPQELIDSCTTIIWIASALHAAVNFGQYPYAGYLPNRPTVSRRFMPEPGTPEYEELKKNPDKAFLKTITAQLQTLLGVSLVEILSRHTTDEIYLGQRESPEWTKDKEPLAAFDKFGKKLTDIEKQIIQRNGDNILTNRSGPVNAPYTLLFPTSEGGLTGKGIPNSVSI
Outline: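 Potato 5-LOX inhibition measured with a LOX assay kit. IC50 is the mean of two determinations, deviation from the mean <10%.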

Rattus norvegicus [6] = assay: Gastrointestinal toxicity in rat assessed ulcer index at 1.38 mmol/kg, po after 6 hrs relative to aspirin; format: organism-based; conditions: in vivo
Outline: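 Rats fasted 24 h (water allowed) and dosed orally at 1.38 mmol/kg as a suspension in 1% methylcellulose. Killed 6 h later; stomachs opened along greater curvature, rinsed, and lesions measured by magnifier. Lesions up to 1 mm rated 1, 1–2 mm rated 2, >2 mm rated by length in mm. UI is summed lesion length per stomach averaged over n = 4; mean ± SEM.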

Rattus norvegicus [7] = assay: Ratio of compound ED50 to ibuprofen ED50 for inhibition of carrageenan-induced foot paw edema in po dosed rat after 3 hrs; format: functional
Outline: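 Carrageenan-induced paw edema in rats, test compound given orally. […] The ratio compares the compound ED50 with the ibuprofen ED50 from this model.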

Compound | ED50 (Rattus norvegicus [1]) | Ratio IC50 [2] | Ratio ED50 (Rattus norvegicus [3]) | IC50 [4] | IC50 [5] | IC50 (5-lipoxygenase) | UI (Rattus norvegicus [6]) | Ratio ED50 (Rattus norvegicus [7])
O=C(O)c1ccc(-c2ccn(C(F)F)c(=O)c2)cc1O | 497 µmol/kg | > 22 | 1.4 | 4.4 µM | > 100 µM | 4.7 µM | 0 | 
O=C(O)/C=C/c1ccc(O)c(O)c1 [CAFFEIC ACID] |  |  |  |  |  | 4 µM |  | 
CC(=O)Oc1ccccc1C(=O)O [ASPIRIN] | 716 µmol/kg |  |  |  |  |  | 57.4 | 
O=C(O)c1cc(-c2ccc(F)cc2F)ccc1O [DIFLUNISAL] | 68 µmol/kg |  |  |  |  |  |  | 
O=C(O)c1cc(-c2ccn(C(F)F)c(=O)c2)ccc1O | 434 µmol/kg | > 15 | 1.6 | 0.98 µM | 15.4 µM | 0.37 µM | 0 | 
CC(=O)NS(=O)(=O)c1cc(-c2ccn(C(F)F)c(=O)c2)ccc1C(=O)O | 258 µmol/kg | > 38 | 2.8 | 2.6 µM | > 100 µM | 0.28 µM |  | 1.3
CC(=O)NS(=O)(=O)c1ccc(-c2ccn(C(F)F)c(=O)c2)cc1C(=O)O | inactive | > 5 |  | 17.6 µM | > 100 µM | 0.32 µM |  | 
